Source: ChEMBL document CHEMBL1142065, “In vitro and in vivo activities of a new cephalosporin, FR264205, against Pseudomonas aeruginosa” (2007)
The source made the active and inactive calls.

Legend:
Pseudomonas aeruginosa [1] = experiment: Antibacterial activity against Pseudomonas aeruginosa FP1380 expressing constitutive AmpC; format: functional
In short: (§1)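 MIC by agar dilution (CLSI M7-A7) on Mueller-Hinton agar with twofold serial drug dilutions; 10^4 CFU spotted per spot; aerobic incubation 18 to 20 h at 35°C; MIC read as lowest concentration preventing visible growth.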

Pseudomonas aeruginosa [2] = experiment: Antibacterial activity against Pseudomonas aeruginosa PAO1456 expressing constitutive AmpC; format: functional
In short: (§2)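 Agar dilution MIC per NCCLS (CLSI) M7-A7 on Mueller-Hinton agar with twofold serial drug dilutions. Inoculum 10^4 CFU per spot, aerobic incubation 18 to 20 h at 35°C. MIC is the lowest concentration preventing visible growth.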

Pseudomonas aeruginosa [3] = experiment: Antibacterial activity against Pseudomonas aeruginosa PAO4069 expressing inducible AmpC; format: functional; in short: as §2
Pseudomonas aeruginosa [4] = experiment: Antibacterial activity against Pseudomonas aeruginosa KG2212 producing MexAB-OprM efflux pump; format: functional; in short: as §2
Pseudomonas aeruginosa [5] = experiment: Antibacterial activity against Pseudomonas aeruginosa KG3056 producing MexCD-OprJ efflux pump; format: functional; in short: as §2
Pseudomonas aeruginosa [6] = experiment: Antibacterial activity against Pseudomonas aeruginosa KG4545 producing MexXY efflux pump; format: functional; in short: as §2
Escherichia coli [7] = experiment: Antibacterial activity against Escherichia coli C600 expressing ESBL TEM3; format: functional; in short: as §1
Escherichia coli [8] = experiment: Antibacterial activity against Escherichia coli C600 expressing ESBL TEM4; format: functional; in short: as §1
Escherichia coli [9] = experiment: Antibacterial activity against Escherichia coli C600 expressing ESBL TEM5; format: functional; in short: as §1
Escherichia coli [10] = experiment: Antibacterial activity against Escherichia coli C600 expressing ESBL TEM6; format: functional; in short: as §1
Escherichia coli [11] = experiment: Antibacterial activity against Escherichia coli C600 expressing ESBL TEM8; format: functional; in short: as §1
Escherichia coli [12] = experiment: Antibacterial activity against Escherichia coli C600 expressing ESBL TEM9; format: functional; in short: as §1
Escherichia coli [13] = experiment: Antibacterial activity against Escherichia coli C600 expressing ESBL SHV2; format: functional; in short: as §1
Escherichia coli [14] = experiment: Antibacterial activity against Escherichia coli C600 expressing ESBL SHV3; format: functional; in short: as §1
Escherichia coli [15] = experiment: Antibacterial activity against Escherichia coli C600 expressing ESBL SHV4; format: functional; in short: as §1
Escherichia coli [16] = experiment: Antibacterial activity against Escherichia coli C600 expressing ESBL OXA2; format: functional; in short: as §1
Escherichia coli [17] = experiment: Antibacterial activity against Escherichia coli C600 expressing ESBL CTX-M3; format: functional; in short: as §1
Escherichia coli [18] = experiment: Antibacterial activity against Escherichia coli C600 expressing ESBL CTX-M18; format: functional; in short: as §1
Escherichia coli [19] = experiment: Antibacterial activity against Escherichia coli C600; format: functional; in short: as §1
Pseudomonas aeruginosa [20] = experiment: Antibacterial activity against Pseudomonas aeruginosa 22029 expressing metallo beta lactamase; format: functional; in short: as §2
Pseudomonas aeruginosa [21] = experiment: Antibacterial activity against Pseudomonas aeruginosa KG4001 producing MexEF-OprN efflux pump; format: functional; in short: as §2
Pseudomonas aeruginosa [22] = experiment: Antibacterial activity against Pseudomonas aeruginosa PAO1; format: functional; in short: as §2
Pseudomonas aeruginosa [23] = experiment: Antibacterial activity against Pseudomonas aeruginosa PAO4222; format: functional; in short: as §2
Pseudomonas aeruginosa [24] = experiment: Reduction in susceptibility against Pseudomonas aeruginosa PAO1 after single passage; format: functional, organism-based
In short: (§3)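 PAO1 passaged daily for five consecutive days in fresh Mueller-Hinton broth with twofold drug dilution series. Each next inoculum came from the tube at one-fourth the MIC. MIC change was followed across passages.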

Pseudomonas aeruginosa [25] = experiment: Antibacterial activity against Pseudomonas aeruginosa 93; format: functional; in short: as §1
Pseudomonas aeruginosa [26] = experiment: Efficacy against Pseudomonas aeruginosa 93 pulmonary infection in mouse assessed as reduction in bacterial counts at 2 mg/kg, sc; format: functional, organism-based; set-up: dose 2 mg/kg
In short: (§4)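 Male ICR mice (4 weeks), made neutropenic with cyclophosphamide 200 mg/kg ip 4 days before infection. Under pentobarbital anesthesia (50 mg/kg iv) they were challenged intranasally with 3.30 log10 CFU of strain 93, grown on tryptic soy agar 35°C 20 h and suspended in saline. Dosed sc twice daily for 3 days from 3 h post-infection. Lung viable counts taken the day after last dose; 6 mice/dose.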

Pseudomonas aeruginosa [27] = experiment: Efficacy against Pseudomonas aeruginosa 93 pulmonary infection in mouse assessed as reduction in bacterial counts at 10 mg/kg, sc; format: functional, organism-based; set-up: dose 10 mg/kg; in short: as §4
Escherichia coli [28] = experiment: Antibacterial activity against Escherichia coli C600 expressing ESBL TEM7; format: functional; in short: as §1
Pseudomonas aeruginosa [29] = experiment: Antibacterial activity against Pseudomonas aeruginosa; format: functional; in short: as §2
Pseudomonas aeruginosa [30] = experiment: Antibacterial activity against ceftazidime-resistant Pseudomonas aeruginosa; format: functional; in short: as §2
Pseudomonas aeruginosa [31] = experiment: Antibacterial activity against imipenem-resistant Pseudomonas aeruginosa; format: functional; in short: as §2
Pseudomonas aeruginosa [32] = experiment: Antibacterial activity against ciprofloxacin-resistant Pseudomonas aeruginosa; format: functional; in short: as §2
Escherichia coli [33] = experiment: Antibacterial activity against Escherichia coli C600 expressing TEM1; format: functional; in short: as §1
Escherichia coli [34] = experiment: Antibacterial activity against Escherichia coli C600 expressing TEM2; format: functional; in short: as §1
Escherichia coli [35] = experiment: Antibacterial activity against Escherichia coli C600 expressing SHV1; format: functional; in short: as §1
Escherichia coli [36] = experiment: Antibacterial activity against Escherichia coli C600 expressing OXA1; format: functional; in short: as §1
Pseudomonas aeruginosa [37] = experiment: Antibacterial activity against Pseudomonas aeruginosa PAO1 after 5 serial passages; format: functional; in short: as §3
Pseudomonas aeruginosa [38] = experiment: Efficacy against Pseudomonas aeruginosa 93 assessed as reduction in bacterial counts in mouse urinary tract infection model at 0.5 mg/kg; format: functional, organism-based; set-up: dose 0.5 mg/kg; conditions: Urine
In short: (§5)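 Female ICR mice (4 weeks) were denied water 1 day. Under pentobarbital anesthesia they received 4.32 log10 CFU of strain 93 via the […], which was then clamped 5 h. Dosed sc at 5 h post-challenge plus twice daily for 2 days. Bilateral kidney viable counts taken the day after last treatment; 6 mice/dose.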

Pseudomonas aeruginosa [39] = experiment: Efficacy against Pseudomonas aeruginosa 93 assessed as reduction in bacterial counts in mouse burn wound infection model at 50 mg/kg, relative to control; format: functional, organism-based; set-up: dose 50 mg/kg
In short: (§6)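 Male ICR mice (4 weeks), anesthetized with pentobarbital, received an ethanol flame burn on the shaved back (0.1 ml flaming ethanol applied twice). The wound was inoculated with 4.60 log10 CFU of strain 93. Dosed iv twice daily for 3 days from 3 h post-infection. Lesion viable counts (CFU/g) taken the day after last dose versus untreated controls; 6 mice/dose.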

Pseudomonas aeruginosa [40] = experiment: Efficacy against Pseudomonas aeruginosa 93 assessed as reduction in bacterial counts in mouse burn wound infection model at 10 mg/kg; format: functional, organism-based; set-up: dose 10 mg/kg; in short: as §6
Pseudomonas aeruginosa [41] = experiment: Efficacy against Pseudomonas aeruginosa 93 assessed as reduction in bacterial counts in mouse urinary tract infection model at 2 mg/kg; format: functional, organism-based; set-up: dose 2 mg/kg; conditions: Urine; in short: as §5

CC(C)(O/N=C(\C(=O)N[C@@H]1C(=O)N2C(C(=O)[O-])=C(C[n+]3ccccc3)CS[C@H]12)c1csc(N)n1)C(=O)O [CEFTAZIDIME]
128 µg/mL: MIC (Escherichia coli [11]) | MIC (Escherichia coli [13]) | MIC (Escherichia coli [15]) | MIC90 (Pseudomonas aeruginosa [30])
0.25 µg/mL: MIC (Escherichia coli [19]) | MIC (Escherichia coli [33])
8 µg/mL: MIC50 (Pseudomonas aeruginosa [32])
16 µg/mL: MIC90 (Pseudomonas aeruginosa [29]) | MIC90 (Pseudomonas aeruginosa [31])
active: Activity (Pseudomonas aeruginosa [24]) | Activity (Pseudomonas aeruginosa [26]) | Activity (Pseudomonas aeruginosa [27])
64 µg/mL: MIC (Escherichia coli [10]) | MIC (Escherichia coli [28]) | MIC50 (Pseudomonas aeruginosa [30]) | MIC90 (Pseudomonas aeruginosa [32])
0.5 µg/mL: MIC (Pseudomonas aeruginosa [5]) | MIC (Escherichia coli [36])
4 µg/mL: MIC (Escherichia coli [16]) | MIC (Escherichia coli [17]) | MIC (Escherichia coli [18]) | MIC50 (Pseudomonas aeruginosa [31])
1 µg/mL: MIC (Pseudomonas aeruginosa [25]) | MIC (Escherichia coli [34]) | MIC (Escherichia coli [35])
2 µg/mL: MIC (Pseudomonas aeruginosa [3]) | MIC (Pseudomonas aeruginosa [4]) | MIC (Pseudomonas aeruginosa [6]) | MIC (Pseudomonas aeruginosa [21]) | MIC (Pseudomonas aeruginosa [22]) | MIC (Pseudomonas aeruginosa [23]) | MIC50 (Pseudomonas aeruginosa [29])
32 µg/mL: MIC (Pseudomonas aeruginosa [2]) | MIC (Escherichia coli [7]) | MIC (Escherichia coli [8]) | MIC (Escherichia coli [9]) | MIC (Escherichia coli [12])
> 128 µg/mL: MIC (Pseudomonas aeruginosa [1]) | MIC (Escherichia coli [14]) | MIC (Pseudomonas aeruginosa [20])

Cn1c(N)c(NC(=O)NCCN)c[n+]1CC1=C(C(=O)O)N2C(=O)[C@@H](NC(=O)/C(=N\OC(C)(C)C(=O)[O-])c3nsc(N)n3)[C@H]2SC1 [CEFTOLOZANE]
32 µg/mL: MIC (Escherichia coli [9]) | MIC (Escherichia coli [10]) | MIC (Escherichia coli [12]) | MIC (Escherichia coli [13]) | MIC (Escherichia coli [14]) | MIC (Escherichia coli [28])
0.5 µg/mL: MIC (Pseudomonas aeruginosa [3]) | MIC (Pseudomonas aeruginosa [4]) | MIC (Pseudomonas aeruginosa [6]) | MIC (Pseudomonas aeruginosa [21]) | MIC (Pseudomonas aeruginosa [22]) | MIC (Pseudomonas aeruginosa [23]) | MIC50 (Pseudomonas aeruginosa [29]) | MIC (Pseudomonas aeruginosa [31]) | MIC50 (Pseudomonas aeruginosa [31]) | MIC (Escherichia coli [34]) | MIC (Escherichia coli [35]) | MIC (Escherichia coli [36])
1 µg/mL: MIC (Pseudomonas aeruginosa [2]) | MIC (Escherichia coli [7]) | MIC90 (Pseudomonas aeruginosa [29]) | MIC90 (Pseudomonas aeruginosa [31]) | MIC50 (Pseudomonas aeruginosa [32])
0.25 µg/mL: MIC (Pseudomonas aeruginosa [5]) | MIC (Escherichia coli [19]) | MIC (Pseudomonas aeruginosa [25]) | MIC (Escherichia coli [33])
4 µg/mL: MIC (Pseudomonas aeruginosa [1]) | MIC (Escherichia coli [16]) | MIC90 (Pseudomonas aeruginosa [30])
2 µg/mL: MIC (Escherichia coli [8]) | MIC (Pseudomonas aeruginosa [37]) | MIC50 (Pseudomonas aeruginosa [30]) | MIC90 (Pseudomonas aeruginosa [32])
16 µg/mL: MIC (Escherichia coli [11]) | MIC (Escherichia coli [15]) | MIC (Escherichia coli [17]) | MIC (Escherichia coli [18])
> 128 µg/mL: MIC (Pseudomonas aeruginosa [20])
active: Activity (Pseudomonas aeruginosa [26]) | Activity (Pseudomonas aeruginosa [27]) | Activity (Pseudomonas aeruginosa [38]) | Activity (Pseudomonas aeruginosa [39]) | Activity (Pseudomonas aeruginosa [40]) | Activity (Pseudomonas aeruginosa [41])
